Source: ChEMBL document CHEMBL4732104, “Discovery of bardoxolone derivatives as novel orally active necroptosis inhibitors” (Eur J Med Chem, 2021)
The source made the active and inactive calls. No cut-off for these calls is given here.

Experiments:
[1] = tested on: L929; assay: Anti-necroptotic activity in mouse L929 cells assessed as inhibition of TNFalpha/Z-VAD-fmk (TZ)-induced necroptosis by measuring increase in cell viability measured after 12 hrs by celltiter-glo luminescent cell viability assay; format: functional, cell-based; details: L929, 12 h
How it was run: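 Mouse L929 fibroblasts pretreated with test agent, then mouse TNF-α (20 ng/mL) plus z-VAD-fmk (20 μM). Incubation stated as 4 h in table footnote and 12 h in figure legend. CellTiter-Glo viability. EC50 ± SD from at least three independent repeats.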

[2] = tested on: HT-29; assay: Anti-necroptotic activity in human HT-29 cells assessed as inhibition of TNFalpha/SM-164/Z-VAD-fmk (TSZ)-induced necroptosis by measuring increase in cell viability measured after 12 hrs by celltiter-glo luminescent cell viability assay; format: functional, cell-based; details: for EC50: HT-29, 12 h
How it was run: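 HT-29 cells pretreated with test agent across a concentration range, then TNF-α (20 ng/mL), Smac mimetic (10 nM) and z-VAD-fmk (20 μM) for 12–16 h. CellTiter-Glo viability. EC50 ± SD from at least three independent experiments.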

[3] = tested on: HT-29; assay: Anti-necroptotic activity in human HT-29 cells assessed as inhibition of TNFalpha/SM-164/Z-VAD-fmk (TSZ)-induced necroptosis by measuring reduction in plasma membrane rupture at 5 uM preincubated for 30 mins followed by TSZ stimulation and measured after 12 hrs by phase contrast microscopic analysis; format: functional, cell-based; details: time 12.5 hrs
How it was run: (§1)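 HT-29 cells pretreated with DMSO or compound, then stimulated with TNF-α, Smac mimetic and z-VAD-fmk for 12 h. Necrotic morphology (swelling, membrane rupture) viewed by phase contrast microscopy at 200×.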

[4] = tested on: HT-29; assay: Anti-necroptotic activity in human HT-29 cells assessed as inhibition of TNFalpha/cycloheximide/Z-VAD-fmk (TCZ)-induced necroptosis by measuring increase in cell viability measured after 16 hrs by celltiter-glo luminescent cell viability assay; format: functional, cell-based
[5] = tested on: HT-29; assay: Protection against TNFalpha/cycloheximide (TC)-induced apoptosis in human HT-29 cells assessed as increase in cell viability at 0.08 to 10 uM measured after 24 hrs by celltiter-glo luminescent cell viability assay; format: functional, cell-based; details: dose 0.08-10 µM
How it was run: (§2)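 HT-29 apoptosis induced by TNF-α 20 ng/mL plus Smac mimetic (20 h), or by TNF-α plus cycloheximide (24 h), with graded compound concentrations. Viability read by CellTiter-Glo luminescence; means ± S.D. of three independent experiments.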

[6] = tested on: HT-29; assay: Cytotoxicity against human HT-29 cells assessed as reduction in cell viability at 10 uM by MTT assay; format: cell-based; details: ht-29, 10 µM
[7] = tested on: HT-29; assay: Anti-necroptotic activity in human HT-29 cells assessed as inhibition of TNFalpha/SM-164/Z-VAD-fmk (TSZ)-induced necroptosis by measuring cell viability at 10 uM preincubated for 30 mins followed by TSZ stimulation and measured after 16 hrs by celltiter-glo luminescent cell viability assay relative to control; format: functional; details: time 16.5 hrs
How it was run: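 HT-29 cells in DMEM with 10% FBS, 37 °C, 5% CO2. Compound pretreatment 30 min, then TNF-α 20 ng/mL, Smac mimetic and z-VAD-fmk 20 μM for 16 h. Viability by CellTiter-Glo luminescence, normalised to untreated control cells.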

[8] = tested on: HT-29; assay: Anti-necroptotic activity in human HT-29 cells assessed as inhibition of TNFalpha/SM-164/Z-VAD-fmk (TSZ)-induced necroptosis by measuring reduction in cell swelling at 5 uM preincubated for 30 mins followed by TSZ stimulation and measured after 12 hrs by phase contrast microscopic analysis; format: functional, cell-based; details: time 12.5 hrs; how it was run: as §1
[9] = tested on: HT-29; assay: Protection against TNFalpha/SM-164 (TS)-induced apoptosis in human HT-29 cells assessed as increase in cell viability at 0.08 to 10 uM measured after 20 hrs by celltiter-glo luminescent cell viability assay; format: functional, cell-based; details: dose 0.08-10 µM; how it was run: as §2
[10] = tested on: HT-29; assay: Anti-necroptotic activity in human HT-29 cells assessed as inhibition of TNFalpha/SM-164/Z-VAD-fmk (TSZ)-induced necroptosis by measuring increase in cell viability at 10 uM measured after 12 hrs by celltiter-glo luminescent cell viability assay; format: functional, cell-based
How it was run: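 HT-29 cells in DMEM with 10% FBS at 37 °C, 5% CO2. Test agents at 10 μM, then TSZ stimulation for 12 h. Viability read by CellTiter-Glo luminescence.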

[11] = tested on: Rattus norvegicus; assay: Neuroprotective activity in middle cerebral artery occlusion-induced Sprague-Dawley rat model of ischemia-reperfusion injury assessed as reduction in cerebral infarct volume at 1 mg/kg by TTC staining based microscopic analysis relative to control; format: functional; set-up: scale not given: the % may be the effect or the level left

For `CC1(C)CC[C@]2(C(=O)N[C@@H]3CCCc4ccccc43)CC[C@]3(C)[C@H](C(=O)C=C4[C@@]5(C)C=C(C#N)C(=O)C(C)(C)[C@@H]5CC[C@]43C)[C@@H]2C1`, the EC50 [1] was 0.82 µM and the EC50 [2] was 1.91 µM.

With `CC1(C)CC[C@]2(C(=O)O)CC[C@]3(C)[C@H](C(=O)C=C4[C@@]5(C)C=C(C#N)C(=O)C(C)(C)[C@@H]5CC[C@]43C)[C@@H]2C1` [BARDOXOLONE] the Activity [3] was “Active”, the EC50 [1] was > 10 µM and the inhibition [4] was “Dose-dependent effect”. For the same molecule, the Activity [5] was “inactive”, the Activity [6] was “Toxic” and the Activity [7] was >100%. For the same molecule, the Activity [8] was “Active”, the inhibition [2] was “Dose-dependent effect” and the EC50 [2] was 1.3 µM. The Activity [9] was “inactive”.

`CC1(C)CC[C@]2(NC(=O)C(C)(F)F)CC[C@]3(C)[C@H](C(=O)C=C4[C@@]5(C)C=C(C#N)C(=O)C(C)(C)[C@@H]5CC[C@]43C)[C@@H]2C1` [OMAVELOXOLONE] gave an EC50 [1] of 5.25 µM and an EC50 [2] of 1.41 µM.

With `CC1(C)CC[C@]2(C(=O)NCCNC(=O)OC(C)(C)C)CC[C@]3(C)[C@H](C(=O)C=C4[C@@]5(C)C=C(C#N)C(=O)C(C)(C)[C@@H]5CC[C@]43C)[C@@H]2C1` the EC50 [1] was 1.48 µM and the EC50 [2] was 2.81 µM.

With `CC1(C)CC[C@]2(C(=O)n3ccnc3)CC[C@]3(C)[C@H](C(=O)C=C4[C@@]5(C)C=C(C#N)C(=O)C(C)(C)[C@@H]5CC[C@]43C)[C@@H]2C1` the EC50 [1] was 1.46 µM and the EC50 [2] was 2.1 µM.

For `COC(=O)/C=C/C(=O)OC`, the inhibition [10] was “inactive”.

For `COC(=O)[C@]12CCC(C)(C)C[C@H]1[C@H]1C(=O)C=C3[C@@]4(C)C=C(C#N)C(=O)C(C)(C)[C@@H]4CC[C@@]3(C)[C@]1(C)CC2` [BARDOXOLONE METHYL], the EC50 [1] was > 10 µM and the EC50 [2] was 4.34 µM.

In the case of `CC1(C)CC[C@]2(C(=O)NC3CCCCC3)CC[C@]3(C)[C@H](C(=O)C=C4[C@@]5(C)C=C(C#N)C(=O)C(C)(C)[C@@H]5CC[C@]43C)[C@@H]2C1`, the EC50 [1] is reported as > 10 µM and the EC50 [2] is reported as 1.3 µM.

In the case of `COC(=O)[C@@]12OC[C@]34[C@H]([C@@H](O)[C@@H]1O)[C@@]1(C)CC(=O)C(O)=C(C)[C@@H]1C[C@H]3OC(=O)[C@H](OC(=O)C=C(C)C)[C@@H]24`, the inhibition [10] is reported as “inactive”.

For `CC1(C)CC[C@]2(C(=O)O)CC[C@]3(C)C(=CC[C@@H]4[C@@]5(C)CC[C@H](O)C(C)(C)[C@@H]5CC[C@]43C)[C@@H]2C1` [OLEANOLIC_ACID], the EC50 [2] was > 10 µM.

In the case of `CC(C)c1cc(C(=O)N2Cc3ccc(CN4CCN(C)CC4)cc3C2)c(O)cc1O`, the inhibition [10] is reported as “Active”.

`CC1(C)CC[C@]2(C(=O)n3cnc(-c4ccccn4)c3)CC[C@]3(C)[C@H](C(=O)C=C4[C@@]5(C)C=C(C#N)C(=O)C(C)(C)[C@@H]5CC[C@]43C)[C@@H]2C1` was tested, and the EC50 [1] was 0.61 µM and the EC50 [2] was 0.29 µM.

In the case of `Cc1ccc(Nc2nccc(N(C)c3ccc4c(C)n(C)nc4c3)n2)cc1S(N)(=O)=O` [PAZOPANIB], the Activity [7] is reported as >80%.

For `CCNC(=O)[C@]12CCC(C)(C)C[C@H]1[C@H]1C(=O)C=C3[C@@]4(C)C=C(C#N)C(=O)C(C)(C)[C@@H]4CC[C@@]3(C)[C@]1(C)CC2`, the EC50 [1] was 4.15 µM and the EC50 [2] was 1.38 µM.

`COCCOC(=O)C1=C(C)NC(C)=C(C(=O)OC(C)C)C1c1cccc([N+](=O)[O-])c1` (stereo not drawn) [NIMODIPINE] gave an Activity [11] of 26.8%.

For `CC1(C)CC[C@]2(C(=O)O)[C@H](O)C[C@]3(C)C(=CC[C@@H]4[C@@]5(C)CC[C@H](O)C(C)(C)[C@@H]5CC[C@]43C)[C@@H]2C1`, the EC50 [2] was > 10 µM.

With `CC1(C)CC[C@]2(C(=O)NCc3ccccc3)CC[C@]3(C)[C@H](C(=O)C=C4[C@@]5(C)C=C(C#N)C(=O)C(C)(C)[C@@H]5CC[C@]43C)[C@@H]2C1` the EC50 [1] was 1.03 µM and the EC50 [2] was 1.63 µM.

With `C=CCNC1=C2C[C@@H](C)C[C@H](OC)[C@H](O)[C@@H](C)/C=C(\C)[C@H](OC(N)=O)[C@@H](OC)/C=C\C=C(/C)C(=O)NC(=CC1=O)C2=O` the inhibition [10] was “Active”.

With `CC1(C)CC[C@]2(C(=O)N[C@H]3CCCc4ccccc43)CC[C@]3(C)[C@H](C(=O)C=C4[C@@]5(C)C=C(C#N)C(=O)C(C)(C)[C@@H]5CC[C@]43C)[C@@H]2C1` the EC50 [1] was 0.62 µM and the EC50 [2] was 1.81 µM.
